A number with no mark means an inactive call. Records with an inconclusive call do not appear. Calls of active or inactive are those of the source.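 The calls were made as follows, unless noted: active = inhibition over a set limit, the all-compound mean plus 3 SD, in both replicate runs; inconclusive = over that limit in just one replicate run; inactive = at or under that limit in both runs.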

A short description of assay [1]: OD615 S. cerevisiae growth inhibition, permissive medium, pilot counter-assay, permissive growth control for S. cerevisiae lifespan shortening project (AID 705;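 active = growth inhibition above 25% in both replicates, a cutoff set 3 SD above the mean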). Particulars: OD615, 24 h, at 10 µM, active compounds read high. The method, boiled down: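 Material: engineered DeaD yeast; Compound: one dose 10 µM, DMSO 0.25% final; Detection: absorbance (optical density) at 615 nm; Buffer or medium: permissive raffinose/galactose medium; Timing: 24 h exposure, 30 °C.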

Assay [2] can be described thus: Restrictive medium S. cerevisiae growth inhibition, OD615, pilot screen of yeast lifespan reduction project, restrictive growth control (AID 706;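 active = growth inhibition above a set limit, 3 SD over mean compound inhibition, in both replicates, cut at about 43% in these data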;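 also: modified DeaD lifespan yeast strain shifted to restrictive glucose medium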). The settings on record: OD615, 48 h, at 10 µM, active compounds read high. The essentials:
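Buffer or medium: restrictive glucose medium (CSMM-D); test system: modified S. cerevisiae; doses: single dose of 10 µM compound final, 0.25% DMSO; schedule: 48 h compound exposure at 30 °C; detection: absorbance (optical density) measured at 615 nm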

Assay [3] can be described thus: viability gain of MRP-1-high H69AR cells under doxorubicin, pilot screen, MRP-1 activator project, CellTiter-Glo, duplicate (AID 807;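 active = viability increase at or above a cutoff of the median across tested compounds plus 3 SD, cut at about 8.5% in these data, passing the limit was not always enough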;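 also: compound pretreatment 18-22 h then 72 h combined with doxorubicin; 0% = doxorubicin alone and 100% = vehicle without doxorubicin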). Particulars: H69AR viability with doxorubicin, CellTiter-Glo luminescence; at 10 µM; active compounds read high. On the technique in general: In ATP-based viability assays light output follows the ATP content of the culture.
A short description of assay [4]: growth suppression of beta-catenin knockout HCT116, pilot screen, human colon tumor cells (AID 823;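 active = cell viability at or below a set limit in both duplicate runs, the limit being the all-compound median minus 4 SD, cut at about 23% in these data, passing the limit was not always enough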;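 also: 0% = wells killed by 20 µM Hyamine and 100% = untreated DMSO cell wells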). Particulars: CellTiter-Glo, 60 h, at 10 µM, active compounds read low.
Assay [5] is described as follows: growth suppression of PTEN-deleted HCT116, pilot screen, cell-based, HCT116 clonal line, CellTiter-Glo (AID 824;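 active = viability at or below 27.92% in each of two runs, the all-compound median minus 4 SD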;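 also: 0% = 20 µM Hyamine control and 100% = vehicle cell control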). The settings on record: 60 h, at 10 µM, active compounds read low.
Assay [6] can be described thus: inhibitors of the yeast RAM network, pilot screen, dse1pr::URA3 reporter, 5-FOA selection (AID 869).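 Also: 0% = DMSO wells with no growth and 100% = 10 µM 1-NA-PP1 with full growth; RAM network block rescues cells from 5-FOA so hits raise OD615 growth.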 The settings on record: S. cerevisiae dse1pr::URA3 5-FOA growth, OD615, 2 d; at 10 µM; active compounds read high; strain carries analog-sensitive mutant Cbk1 kinase.
Assay [7] in a line: RAM signaling pathway blockade in yeast – S. cerevisiae, Pdr1DBD-CYC8 efflux-inhibited sensitized strain, primary screen (AID 1298;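 active = RAM network inhibition above 8.4% in each of two replicates, 3 SD over the compound average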;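 also: 0% = DMSO untreated cells without growth and 100% = 10 µM 1-NA-PP1 full growth; higher means more yeast growth rescued from 5-FOA killing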). The settings on record: S. cerevisiae cbk1-as DSE1-URA3 strain, 5-FOA growth OD615, 2 d; at 50 µM; active compounds read high.

Consider `Cc1cccc(CCNC(=O)CN(C)S(=O)(=O)c2ccc3c(c2)c(=O)n(C)c(=O)n3C)c1`, for which the growth inhibition is -12.1% in assay [1] and -22.2% in assay [2]. Moreover, the viability increase in assay [3] was -0.92%. In addition, the values for the viability in assay [4] and in assay [5] were 102% and 90.4%, respectively. In addition, in assay [6], the inhibition was 1.75%. The RAM network inhibition in assay [7] is 2.91%.

Regarding `C=CCn1c2ccccc2c2nnc(SCN3C(=O)c4ccccc4C3=O)nc21`, the growth inhibition is 7.65% in assay [1] and 48.4% (active) in assay [2]. Also, in assay [3], the viability increase was -4.7%. For the same compound, the viability in assay [4] was 100%; in assay [5], 93.7%. For the same compound, the inhibition in assay [6] was 3.45%. The RAM network inhibition in assay [7] is 4.65%.

`Cn1c(C(C#N)C(=O)Cc2cccc3ccccc23)nc2ccccc21` (stereo not drawn): the growth inhibition was -3.6% in assay [1] and -5.02% in assay [2]. The viability increase in assay [3] was -1.14%. Also, the viability in assay [4] is 81.5%; in assay [5], 78.9%. Also, in assay [6], the inhibition was 2.59%. In addition, the RAM network inhibition in assay [7] was 4.32%.

`CCOC(=O)c1c(-c2ccccc2)c(C(C)=O)c(=O)n(C)c1C`: the growth inhibition in assay [1] is -19%; in assay [2], -9.79%. The viability increase in assay [3] was -3.81%. Moreover, the viability in assay [4] is 95.9%; in assay [5] it was 94.1%. Moreover, the inhibition in assay [6] is 4.63%. Further, in assay [7], the RAM network inhibition was 1.72%.

Take `CC(=O)c1c(N(C)C)ccnc1C(F)(F)F`: the growth inhibition in assay [1] is -3.09%; in assay [2] it was 8.03%. The viability increase in assay [3] is -2.95%. Also, the viability in assay [4] is 107%; in assay [5], 95.4%. For the same compound, the inhibition in assay [6] was 1.92%. The RAM network inhibition in assay [7] is 0.62%.

For the compound `O=S(=O)(c1ccc(-c2cn3ccccc3n2)cc1)N1CCOCC1`, the growth inhibition in assay [1] is 1.49%; in assay [2], -12.4%. The viability increase in assay [3] is -3.55%. The viability in assay [4] was 86.7%; in assay [5], 97.3%. Besides, the inhibition in assay [6] is 1.14%. In addition, the RAM network inhibition in assay [7] is 3.9%.

Take `O=C(O)CCCC(=O)N1CCN(c2nc(-c3ccccc3)c3ccccc3n2)CC1`: the growth inhibition in assay [1] was -9.64%; in assay [2], -6.36%. For the same compound, in assay [3], the viability increase was -1.22%. Moreover, the viability in assay [4] was 102%; in assay [5], 93%. In addition, the inhibition in assay [6] is 0.83%. Moreover, the RAM network inhibition in assay [7] was 4.79%.

`COC(=O)CSC1=C(C#N)C(c2cccc(OC)c2)CC(=O)N1` (stereo not drawn): the growth inhibition was -12.2% in assay [1] and -5.83% in assay [2]. Also, the viability increase in assay [3] is -3.93%. In addition, the viability was 89.1% in assay [4] and 90.3% in assay [5]. Further, the inhibition in assay [6] was 0.41%. The RAM network inhibition in assay [7] was -1.62%.

For the compound `COc1ccccc1N1C(=O)C2CC=CC(C)C2C1=O` (stereo not drawn), the figures for the growth inhibition in assay [1] and in assay [2] were -0.615% and 2.32%, respectively. For the same compound, the viability increase in assay [3] is -0.91%. In addition, the viability in assay [4] is 89.4%; in assay [5], 94%. Further, the inhibition in assay [6] was 0.52%. Also, in assay [7], the RAM network inhibition was 2.25%.

In the case of `C=C(C)Cn1c(C2CC(=O)N(c3ccccc3F)C2)nc2ccccc21` (stereo not drawn), the growth inhibition in assay [1] is -9.62%; in assay [2] it was -5.32%. The viability increase in assay [3] is -2.5%. Moreover, the results for the viability in assay [4] and in assay [5] were 100% and 105%, respectively. For the same compound, in assay [6], the inhibition is 0.42%. For the same compound, in assay [7], the RAM network inhibition is 1.56%.

Regarding `CCOC(=O)CN1c2ccccc2NC(=O)CC1C` (stereo not drawn), the growth inhibition is -5.11% in assay [1] and -4.52% in assay [2]. Moreover, in assay [3], the viability increase is -4.06%. Further, the results for the viability in assay [4] and in assay [5] were 101% and 98.9%, respectively. In addition, in assay [6], the inhibition is 0.895%. Further, in assay [7], the RAM network inhibition is -0.43%.

With `O=C1c2ccccc2NC(c2ccc3c(c2)OCCO3)N1c1ccc2c(c1)OCCO2` (stereo not drawn), the growth inhibition in assay [1] is -5.15%; in assay [2] it was 6.69%. In addition, the viability increase in assay [3] was -2.17%. The values for the viability in assay [4] and in assay [5] were 90.5% and 79.5%, respectively. In addition, the inhibition in assay [6] was 0.615%. Besides, the RAM network inhibition in assay [7] is 0.98%.

For the compound `CC1(C)C(=O)OC(c2cc(Br)ccc2O)C(C)(C)C1=O` (stereo not drawn), the growth inhibition is -8.82% in assay [1] and -1.84% in assay [2]. The viability increase in assay [3] was -2.35%. The viability in assay [4] was 90.2%; in assay [5], 82.1%. Besides, in assay [6], the inhibition was -0.355%. Further, the RAM network inhibition in assay [7] was 4.3%.

Consider `c1ccc(Oc2nc(Oc3ccccc3)nc(N3CCOCC3)n2)cc1`, for which the growth inhibition is -3.76% in assay [1] and -9.93% in assay [2]. Also, the viability increase in assay [3] is -2.99%. Besides, the viability in assay [4] was 83.7%; in assay [5], 74.1%. The inhibition in assay [6] is 0.355%. In assay [7], the RAM network inhibition is 8.11%.

Take `CCN(CC)S(=O)(=O)c1ccc(C(=O)OCCN2C(=O)CCC2=O)cc1`: the growth inhibition was -4.98% in assay [1] and 10.3% in assay [2]. Moreover, the viability increase in assay [3] is 0.48%. Besides, the viability in assay [4] is 102%; in assay [5] it was 101%. Also, the inhibition in assay [6] was 0.755%. The RAM network inhibition in assay [7] was 4.16%.

Take `Cc1ccc2oc(=O)c3cnn(CC(=O)N4CCN(c5ccccn5)CC4)c3c2c1`: the growth inhibition was -7.07% in assay [1] and -17.7% in assay [2]. In addition, the viability increase in assay [3] was -1.28%. In addition, the viability in assay [4] was 91.8%; in assay [5], 87.6%. The inhibition in assay [6] was 1.41%. Besides, in assay [7], the RAM network inhibition is -0.31%.

In the case of `CCn1c(SCC(=O)Nc2cccc(F)c2)nc2c(c1=O)SC(C)C2` (stereo not drawn), the values for the growth inhibition in assay [1] and in assay [2] were -11.8% and -1.47%, respectively. For the same compound, the viability increase in assay [3] is -0.53%. Also, the viability is 94.8% in assay [4] and 86.8% in assay [5]. Further, in assay [6], the inhibition was 1.57%. In assay [7], the RAM network inhibition is 4.64%.

Turning to `Cc1nc2sc(C(c3ccc(C(C)C)cc3)N3CCN(CCO)CC3)c(O)n2n1` (stereo not drawn), the growth inhibition in assay [1] is -9.91%; in assay [2] it was -9.61%. Moreover, the viability increase in assay [3] is -0.75%. The viability in assay [4] was 97%; in assay [5], 98.1%. In addition, the inhibition in assay [6] is 1.58%. In addition, the RAM network inhibition in assay [7] was 2.77%.

`CC(CCc1ccccc1)NC(=O)C1CCN(C(=O)c2sccc2-n2cccc2)CC1` (stereo not drawn): the results for the growth inhibition in assay [1] and in assay [2] were -4.79% and 0.295%, respectively. Also, the viability increase in assay [3] is 2.68%. For the same compound, the results for the viability in assay [4] and in assay [5] were 93.8% and 89.3%, respectively. In addition, the inhibition in assay [6] is 1.75%. Moreover, in assay [7], the RAM network inhibition is 2.14%.

For `O=C(CSc1nc2sc3c(c2c(=O)n1-c1ccccc1)CCCC3)NCc1ccco1`, the results for the growth inhibition in assay [1] and in assay [2] were -7.07% and -5.03%, respectively. The viability increase in assay [3] was -7.21%. The viability in assay [4] is 53.7%; in assay [5] it was 53.8%. The inhibition in assay [6] was 3.98%. Moreover, the RAM network inhibition in assay [7] is 6.12%.

On to `C=C(Br)Cn1c(CC(C)C)nc2ccccc21`, for which the growth inhibition was 13.3% in assay [1] and -14.3% in assay [2]. Besides, the viability increase in assay [3] is -4.96%. Also, the viability is 85.1% in assay [4] and 83.7% in assay [5]. For the same compound, the inhibition in assay [6] is 0.265%. Further, the RAM network inhibition in assay [7] is 4.37%.

Consider `O=C(CCc1ccccc1)Nc1nnc(-c2cccs2)o1`, for which the growth inhibition in assay [1] is -12.3%; in assay [2], -2.62%. Further, in assay [3], the viability increase is -4.02%. Besides, the viability is 103% in assay [4] and 97.3% in assay [5]. Moreover, the inhibition in assay [6] was 1.6%. Moreover, in assay [7], the RAM network inhibition is 3.35%.

As to `C=CCNC(=O)c1cnc2n(c1=O)CCS2`, the growth inhibition in assay [1] is 5.17%; in assay [2] it was 5.46%. The viability increase in assay [3] is 2.16%. The viability was 103% in assay [4] and 109% in assay [5]. In assay [6], the inhibition is 1.68%. In addition, the RAM network inhibition in assay [7] is -1.87%.

With `Cc1nn(Cc2c(Cl)cccc2Cl)c(C)c1NC(=O)c1cc(C(C)C)on1`, the growth inhibition was -10.6% in assay [1] and 0.6% in assay [2]. In assay [3], the viability increase is -1.33%. Further, the viability in assay [4] was 74.2%; in assay [5] it was 62.9%. Besides, the inhibition in assay [6] is 2.81%. For the same compound, the RAM network inhibition in assay [7] is 2.56%.

One may read the viability as a read-out of living cells in per cent, often relative to untreated cells. By inhibition is commonly meant the change of the read-out against control, counted positive when it falls.

Values taken from PubChem BioAssay.
